Source: PubChem
A selection: hits, their analogues and other compounds. The true share with any hit is near 1.8%.
STAT1 inh: reduces IFN-gamma driven STAT1 reporter signal | NIH 3T3 STAT1-luciferase reporter, luminescence | inhibition, % at 5.5 µM | 200,000 compounds, 0.35% hits | AID 920;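 active = inhibition above a set limit, the mean inhibition across all tested compounds plus 3 SD, cut at about 34% in these data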;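 also: 0% = IFN-gamma with DMSO and 100% = IFN-gamma with 300 µM nifuroxazide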
C8 TRAIL sens: sensitizes caspase-8 expressing cells to TRAIL | AID 624354 | NB7+C8 cells + TRAIL, ATPlite viability luminescence | 360,000 compounds, 1% hits | inhibition (viability loss, TRAIL sensitization), % at 10 µM;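 active = compounds causing at least 50% loss of cell viability in the single-dose screen, relative to plate controls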
PPC-1+TRAIL kill: compounds killing PPC-1 cancer cells with TRAIL present (potentiator screen, no TRAIL-free arm); 220,000 compounds, 0.41% hits; PPC-1 cells + TRAIL, ATPLite viability luminescence; AID 1443; cell killing (% activity), % at 4 µM or 5 µM;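 active = cell killing above 50% in the first pass at 4 µM, then a duplicate retest at 5 µM averaging 50% or more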;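 also: plate controls were cells with TRAIL plus DMSO for no effect and medium-only wells lacking cells for full effect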
STAT3 act: activators of IL-6 induced STAT3 signaling; AID 871; 190,000 compounds, 0.91% hits; activation (% of control), % at 5.6 µM; U3A cells, IL-6 STAT3-luciferase reporter, luminescence; 100% = signal with IL-6 EC80 alone;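 active = activation above the screen-wide mean of compound activation plus 3 SD, cut at about 130% in these data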;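 also: 0% = background luminescence of wells with medium and substrate only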
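System – human U3A cells carrying STAT3-luciferase construct · Probe or stimulus – Interleukin-6, 33 ng/mL · Schedule – compound 1 h, then IL-6 6 h at 37 °C · Signal – luminescence from STAT3-driven luciferase reporter · Evaluation – percent of IL-6-only median luminescence · Benchmarks – IL-6-only high control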
STAT3 inh: reduces IL-6 driven STAT3 reporter signal; inhibition, % at 5.5 µM; U3A cells, IL-6 STAT3-luciferase reporter, luminescence; host cell line lacks STAT1; AID 862; 190,000 compounds, 0.89% hits;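 active = inhibition above the mean inhibition across all screened compounds plus 3 SD, cut at about 44% in these data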;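 also: 0% = DMSO only wells and 100% = 100 µM nifuroxazide control wells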
Starred values were filed as active, the others as inactive; x = no result shown; ! = a repeat was not active.

SMILES	STAT1 inh	C8 TRAIL sens	PPC-1+TRAIL kill	STAT3 act	STAT3 inh
Cc1cc(C)c(C)c(S(=O)(=O)N2CCN(c3ncnc4ccccc34)CC2)c1C	x	55*	x	x	x
COc1ccc2cc1Oc1ccc(cc1)CC1c3c(cc(OC)c4c3Oc3cc5c(cc3O4)CCNC5C2)CCN1C (stereo not given)	x	93*	23	x	x
CC(C)c1ccc(-n2c(-c3ccccc3)c[n+]3c2CCc2ccccc2-3)cc1	40*	53*	48	35	80*
Cc1cc(C)nc(-n2ncc3c2CC(c2cccc(Cl)c2)CC3=O)n1 (stereo not given)	-3	19	11	84	23
COc1ccc(C2=NOC(C(=O)NCc3ccc(F)cc3)C2)cc1OC (stereo not given)	-5	23	10	134*	-36
CN1/C(=C/C(=O)c2cccs2)Sc2ccccc21	-44	57*	46	163*	-70
COC(=O)c1cc(C)nc2c1C(=O)C(=O)C=C2N1CCOCC1	x	92*	x	x	x
C#CCOCCOCCOCCNc1nc(N2CCN(C(=O)CCCCCCCCCCNC(=O)Cn3cc(C[C@@H](C)O)nn3)CC2)nc(N2CCN(C(=O)CCCCCCCCCCNC(=O)[C@@H]([C@H](C)CC)n3cc(CCCCCN)nn3)CC2)n1	x	93*	x	x	x
COc1ccc(-c2cc(C(=O)N3CCCC3)c3ccccc3n2)cc1	x	34	x	x	x
COc1ccc(C2CC(c3cccs3)=NN2C(=O)c2ccccc2)cc1OC (stereo not given)	x	2	x	x	x
Cc1cc2nc3c(=O)[nH]c(=S)[nH]c3nc2cc1NC(=O)C(F)(F)F	x	-23	x	x	x
C=C1C(=O)OC2C=C(CO)C3OC3C3OC3(C)CC(OC(=O)/C(=C/C)COC(C)=O)C12 (stereo not given)	x	63*	x	x	x
Cc1cc(C(=O)COC(=O)c2ccco2)c(C)n1Cc1ccco1	5	38	14	79	27
COc1cccc(C(=O)Nc2nnc(SCC(=O)Nc3ccc(NC(C)=O)cc3)s2)c1	x	68*	x	x	x
CC(=O)N(C1=C(N2CCOCC2)C(=O)c2ccccc2C1=O)c1ccc(C(=O)O)cc1	x	17	3	x	x
CCCCn1c(=NC(=O)c2ccco2)c(C(=O)OCC)cc2c(=O)n3ccccc3nc21	-1	-7	6	94	9
CC(=O)Nc1ccc(NC(=O)c2nc(S(=O)(=O)Cc3cccc(C)c3)ncc2Cl)cc1	x	90*	x	x	x
Cc1cc(C)c(S(=O)(=O)/N=C2\C=C(Nc3ccc(C(=O)O)cc3)C(=O)c3ccccc32)c(C)c1	x	58*	x	x	x
C=CCN(c1ccc(F)cc1)S(=O)(=O)c1cc(C(=O)NC2CC2)ccc1Cl	x	5	x	x	x
O=C(O)CSCC(=O)Nc1ccc(Cl)cc1C(F)(F)F	0	4	14	99	8
O=C1c2ccccc2CN1c1ccccc1	x	15	x	x	x
CCCCCCCCCCCCCCC[C@@H](O)[C@@H](N)CO	x	95*	x	x	x
O=C1C=C(NCCc2cc(Br)c(O)c(Br)c2)C(=O)c2ncccc21	x	57*	x	x	x
Cc1cccc(NC(=O)c2nc[nH]c2C(=O)N[C@@H](CCCCNC(=O)OC(C)(C)C)C(=O)OC(C)(C)C)c1	x	51*	10	x	x
Cc1cccc(CN2C(=O)c3ccccc3Sc3ccc(C(=O)O)cc32)c1	x	1	-1	x	x
SMILES	STAT1 inh	C8 TRAIL sens	PPC-1+TRAIL kill	STAT3 act	STAT3 inh
CC1CCN(C(=O)COC(=O)CCC(=O)c2ccc(Cl)cc2)CC1	x	-5	x	x	x
CCOc1ccccc1CNC(=O)C1CCN(c2nn3c(=O)cc(C)nc3s2)CC1	x	0	x	x	x
COc1ccc(OC)c(S(=O)(=O)N/N=C(/C)c2ccc3c(c2)OCO3)c1	x	13	x	x	x
COc1ccc(/C=C/C(=O)c2ccccc2)c(OC)c1	-51	17	22	104	-1
CN(C)CCCN(C(=O)c1ccc(S(=O)(=O)N2CCc3ccccc3C2)cc1)c1nc2c(F)cc(F)cc2s1	x	29	x	x	x
CC1=C(C(=O)OCC2CCCO2)C(c2coc3ccc(Cl)cc3c2=O)C2=C(CCCC2=O)N1 (stereo not given)	8	-9	-1	134*	-27
CCCCN(C)S(=O)(=O)c1ccc(C(=O)N=c2sc3cc(NC(C)=O)ccc3n2C)cc1	-8	-14	17	94	7
CC(=O)c1c(C)[nH]c(C(=O)OCCCCN2C(=O)c3ccccc3C2=O)c1C	33	21	14	32	86*
Cc1cccc(-c2cc3nc(-c4ccccc4)cc(=O)n3[nH]2)c1	x	44*	x	x	x
N#CC(C#N)=C1C=CC=CN1/C(=C\c1ccccc1Cl)C(=O)c1ccccc1	35*	16	29	95	13
CCCCCc1cc(=O)oc2c(C(CCN3CCCC3)c3cc(OC)c(OC)c(OC)c3)c(OC)cc(OC)c12 (stereo not given)	x	53*	11	x	x
C/C(=N\NC1=NCCN1)c1ccc(Cl)cc1	x	-2	9	x	x
CCOc1ccc(C(=O)Nc2cc(NC(=O)c3ccc(OCC)c(Cl)c3)cc(C(=O)O)c2)cc1Cl	-3	-1	4	106	4
O=C(c1cccs1)N1CCCc2ccccc21	-3	-9	-17	106	-4
CC(C)CC(=NNC(=O)c1ccncc1)c1cc(Cl)ccc1O	x	17	x	x	x
CCOc1ccc(NC(=O)c2cnccn2)cc1	-23	47	47	73	33
COc1ccc(C)cc1NC(=O)CSc1nnc2ccc(-c3cccnc3)nn12	x	-10	x	x	x
COc1ccc(C(=O)OCC(=O)Nc2sccc2C(N)=O)cc1OC	x	1	7	x	x
Cc1cc(C(=O)COC(=O)c2cccnc2Cl)c(C)n1C	x	64*	x	x	x
Cc1ccccc1CN1C(=O)c2ccccc2S1(=O)=O	x	-11	x	x	x
O=C(N/N=C/c1ccc(-n2ccnc2)cc1)c1cccs1	x	2	x	x	x
Nc1nc(-c2ccc(-c3ccccc3)cc2)cs1	-43	59*	8	82	23
CC(C)c1ccc2c(c1)CC[C@H]1[C@](C)(CN)CCC[C@]21C	x	68*!	x	x	x
COc1ccc(C2(O)C(=O)Nc3ccc(C)cc32)cc1 (stereo not given)	x	3	x	x	x
CCN(Cc1ccccc1)S(=O)(=O)c1ccc(C(=O)N(CCCN(C)C)c2nc3cc(C)cc(C)c3s2)cc1	x	75*	x	x	x
SMILES	STAT1 inh	C8 TRAIL sens	PPC-1+TRAIL kill	STAT3 act	STAT3 inh
C#CCOCCOCCOCCNc1nc(N2CCN(C(=O)CCCCCCCCCCNC(=O)[C@H](CCCCN)n3cc(C[C@@H](C)CC)nn3)CC2)nc(N2CCN(C(=O)CCCCCCCCCCNC(=O)[C@H](CCCN=C(N)N)n3cc(C[C@@H](C)CC)nn3)CC2)n1	x	94*	x	x	x
Cc1ccc(NC2CCCN(C(=O)c3cc(C(C)C)nn3C)C2)cc1C (stereo not given)	x	-1	x	x	x
CCOC(=O)C1=C(C)OC(=Cc2ccc(OC)cc2)C1=O	x	70*	x	x	x
Nc1nc(N)c2cc(Sc3ccc4ccccc4c3)ccc2n1	x	73*	34	x	x
COc1ccc(/C(N)=N/OC(=O)c2cccc([N+](=O)[O-])c2C)cc1	-12	65*	13	134*	-31
O=C(Nc1ccc2c(c1)OCCO2)c1cccc(Br)c1	x	50	x	x	x
Cc1ccc(NC(=O)CCCC(=O)O)c(-c2nc3ccccc3[nH]c2=O)c1	x	5	x	x	x
O=C(Nc1nc(-c2ccccn2)cs1)c1ccc2c(c1)OCCO2	-35	51*	49	x	x
Nc1[nH]c(=O)nc(Nc2ccccc2)c1N=O	x	-4	x	x	x
